Experimental findings from ChEMBL document CHEMBL4118110, “The identification of inhibitory compounds of Rickettsia prowazekii methionine aminopeptidase for antibacterial applications” (Bioorg Med Chem Lett, 2018) are described below.

The structures appear in SMILES notation. pIC50: −log10 of the molar value.

A short description of one series: Inhibition of Rickettsia prowazekii N-terminal His6-tagged methionine aminopeptidase 1 expressed in Escherichia coli DLB3 Rosetta cells using Met-AMC as substrate preincubated for 1 hr followed by 30 mins incubation after substrate addition measured after 90 mins in presence of MnCl2 by fluorescence assay. Summed up: (§1)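 Recombinant R. prowazekii MetAP with Mn(II) as the metal cofactor. Met-AMC substrate; release of free AMC is followed by fluorescence (excitation 360 nm, emission 460 nm). Activity is the slope of fluorescence versus time, compared with an uninhibited control.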
`Cc1csc(-c2ccccn2)n1`: the pIC50 was 5.96.

Take `Nc1nnc(SCCC(=O)OC2CCCCC2)[nH]1`: the pIC50 is 5.03.

With `CNS(=O)(=O)c1ccc(C(=O)O)o1`, the pIC50 was 6.57.

Regarding `Nc1nnc(SCc2cccc3ccccc23)[nH]1`, the pIC50 was 5.30.

Regarding `O=C(O)c1cc(-c2ccccc2)on1`, the negative-log IC50 (pIC50) is 5.85.

On to `CC(=O)Nc1ccc(C(=O)CSc2nnc(N)[nH]2)cc1`, for which the pIC50 was 5.00.

For `CCCCn1cnc2sc(C(=O)O)c(C)c2c1=O`, the pIC50 is 5.51.

As to `Cc1n[nH]c(SCC(=O)c2cccc([N+](=O)[O-])c2)n1`, the pIC50 is 5.92.

Consider `Cc1ccc(C(=O)CSc2nnc(C)[nH]2)c(C)c1`, for which the pIC50 was 6.40.

Turning to `O=C(O)c1cc2ccc(F)cc2oc1=O`, the pIC50 was 5.08.

Turning to `COc1ccc2c(C)c(C(=O)O)[nH]c2c1`, the pIC50 was 5.43.

A further series in a line: Inhibition of Rickettsia prowazekii N-terminal His6-tagged methionine aminopeptidase 1 expressed in Escherichia coli DLB3 Rosetta cells at 10 uM using Met-AMC as substrate preincubated for 1 hr followed by 30 mins incubation after substrate addition measured after 90 mins in presence of MnCl2 by fluorescence assay relative to control. In short, it runs like this:
as §1
`Cc1csc(-c2ccccn2)n1`: the inhibition was in the range of 85 to 89%.

In the case of `CNS(=O)(=O)c1ccc(C(=O)O)o1`, the inhibition lay in the range of 43 to 91%.

Regarding `Nc1nnc(SCc2cccc3ccccc23)[nH]1`, the inhibition lay in the range of 74 to 83%.

For `O=C(O)c1cc(-c2ccccc2)on1`, the inhibition lay within 80 to 82%.

On to `CC(=O)Nc1ccc(C(=O)CSc2nnc(N)[nH]2)cc1`, for which the inhibition is 89%.

In the case of `CCCCn1cnc2sc(C(=O)O)c(C)c2c1=O`, the inhibition is 46 to 54%.

Take `Cc1ccc(C(=O)CSc2nnc(C)[nH]2)c(C)c1`: the inhibition is 54 to 68%.

On to `O=C(O)c1cc2ccc(F)cc2oc1=O`, for which the inhibition is 23 to 78%.

As for `Nc1n[nH]c(SCc2ccc(Br)cc2)n1`, the inhibition lay in the range of 28 to 36%.

`O=C(O)c1cc(=O)c2ccccc2[nH]1`: the inhibition was 7 to 59%.

Turning to `O=C(CSc1nnc[nH]1)c1cccc2ccccc12`, the inhibition was 1 to 39%.

For the compound `COC(=O)c1ccc(CSc2nc[nH]n2)o1`, the inhibition was 30 to 59%.

On to `c1ccn2c(C3CCCN3)nnc2c1` (configuration not stated), for which the inhibition is 2 to 51%.

As for `Cc1ccccc1-c1nnc(C(C)N)o1` (configuration not stated), the inhibition was in the range of 2 to 39%.

`Nc1n[nH]c(SCc2c(Cl)cccc2Cl)n1`: the inhibition fell in the range of 5 to 17%.

`CC(C)(Oc1ccc(Cl)cc1)C(=O)NN`: the inhibition was in the range of 42 to 46%.

Turning to `Nc1nnc(SCC(=O)OCCOc2ccccc2)[nH]1`, the inhibition lay in the range of 47 to 56%.

`NCc1nnc(-c2ccccc2)o1`: the inhibition lay within 12 to 13%.

Turning to `Cc1c(C(=O)O)sc2ncn(CC(=O)O)c(=O)c12`, the inhibition is 2 to 44%.

For `C#CCSc1nc2sc(C(=O)O)c(C)c2c(=O)[nH]1`, the inhibition lay within 9 to 58%.

Take `COc1ccc2c(C)c(C(=O)O)[nH]c2c1`: the inhibition lay in the range of 28 to 80%.

On to `Nc1nnc(SCCc2ccccc2)[nH]1`, for which the inhibition fell in the range of 14 to 42%.

With `Oc1ccc(Br)cc1-c1nnco1`, the inhibition was in the range of 1 to 14%.

As for `Cc1ccc(C(=O)CSc2nnc(N)[nH]2)cc1`, the inhibition fell in the range of 17 to 52%.

On to `CC(C)CC(N)c1nnc2ccccn12` (configuration not stated), for which the inhibition fell in the range of 22 to 61%.

With `C1CCc2nnc(-c3nnc4n3CCCCC4)n2CC1`, the inhibition is 1 to 60%.

Consider `Sc1nnc(-c2ccc(Br)cc2)[nH]1`, for which the inhibition fell in the range of 33 to 61%.

For the compound `O=C(O)c1cscn1`, the inhibition was 35 to 41%.

Regarding `Nc1ccc(C(=O)c2ccccc2)cc1N`, the inhibition lay within 10 to 39%.

With `CC(=O)c1c(C(=O)O)nn(-c2ccc(Cl)cc2)c1C`, the inhibition lay within 17 to 20%.

On to `CC(C)c1ccc(CSc2nnc(N)[nH]2)cc1`, for which the inhibition was in the range of 48 to 90%.

For the compound `CC(C)c1ccc2nc(-c3ccccn3)cc(C(=O)O)c2c1`, the inhibition lay within 18 to 56%.

On to `Nc1cc(-c2ccccn2)n[nH]1`, for which the inhibition fell in the range of 1 to 45%.

Turning to `c1ccc(-c2n[nH]c(-c3ccccn3)n2)cc1`, the inhibition fell in the range of 6 to 23%.

Take `Oc1ccccc1-c1nncn1-c1ccccc1`: the inhibition was 14 to 46%.

For `O=C(NCc1ccco1)c1ccc2nc(O)c(O)nc2c1`, the inhibition was 35 to 39%.

As to `Cc1cccc(CSc2nnc(N)[nH]2)c1`, the inhibition fell in the range of 27 to 46%.

As to `Cc1c(Cl)cccc1NC(=O)CSc1nnc[nH]1`, the inhibition is 22 to 62%.

For `O=C(CSc1nnc(-c2ccco2)[nH]1)N1CCOCC1`, the inhibition lay in the range of 24 to 40%.

With `Cc1nnc(SCC(=O)c2ccc(C)c(C)c2)[nH]1`, the inhibition fell in the range of 10 to 24%.

For `CC(Sc1nnc(N)[nH]1)C(=O)OCc1ccccc1` (configuration not stated), the inhibition fell in the range of 37 to 54%.

With `Cc1cc(C(=O)O)n[nH]1`, the inhibition fell in the range of 34 to 42%.

For the compound `O=C(CSc1nnc(-c2ccco2)[nH]1)c1ccccc1`, the inhibition fell in the range of 17 to 22%.

As for `COC(=O)CSc1n[nH]c(-c2ccncc2)n1`, the inhibition lay in the range of 1 to 39%.

Consider `O=C1CCC(c2ccccc2O)=NN1`, for which the inhibition fell in the range of 51 to 54%.

Turning to `Cc1nnc(C(N)c2ccccc2)o1` (configuration not stated), the inhibition lay within 5 to 8%.

Regarding `O=C(O)c1ccc(-c2cc(Cl)ccc2Cl)s1`, the inhibition is 1 to 80%.

`Cc1ccc(NC(=O)CSc2nnc[nH]2)c(C)c1`: the inhibition was in the range of 25 to 66%.

For `CCc1ccc(OCCCSc2nnc(N)[nH]2)cc1`, the inhibition was in the range of 25 to 31%.

As for `CCc1nnc(SCC(=O)c2ccc(C)cc2)[nH]1`, the inhibition lay in the range of 11 to 14%.

As to `CC(C)c1ccc(C(=O)CSc2nc[nH]n2)cc1`, the inhibition lay in the range of 1 to 32%.

As to `Cc1ccc(S(=O)(=O)Cc2ccc(C(=O)O)o2)cc1`, the inhibition was 12 to 25%.

A short description of the next series: Solubility of the compound. Format: physicochemical.
In the case of `NCc1nnnn1-c1cccc(Br)c1`, the solubility entry is “Insoluble”.

On to `O=C(O)c1cc(-c2ccc(Cl)cc2)n[nH]1`, for which the solubility result is given as “Insoluble”.

`C=CCNC(=O)c1cc(-c2ccccn2)nc2ccccc12`: the solubility entry was “Insoluble”.

Regarding `CCCNC(=O)c1cc(-c2ccccn2)nc2ccccc12`, the solubility result is “Insoluble”.
